Results reported in ChEMBL document CHEMBL3769385 (J Med Chem, 2016).
The source made the active and inactive calls.

Legend:
[1] = test system: Mus musculus; experiment: Cataleptic activity in C57BL/6J mouse at 0.01 to 30 mg/kg, ip measured after 60 mins; assay type: ADME, organism-based; conditions: in vivo, 1 h
[2] = target: T1, Alpha-2A adrenergic receptor (Homo sapiens, UniProt P08913); experiment: Binding affinity to human alpha-2A adrenergic receptor by radioligand binding assay
T1 sequence (P08913 whole entry): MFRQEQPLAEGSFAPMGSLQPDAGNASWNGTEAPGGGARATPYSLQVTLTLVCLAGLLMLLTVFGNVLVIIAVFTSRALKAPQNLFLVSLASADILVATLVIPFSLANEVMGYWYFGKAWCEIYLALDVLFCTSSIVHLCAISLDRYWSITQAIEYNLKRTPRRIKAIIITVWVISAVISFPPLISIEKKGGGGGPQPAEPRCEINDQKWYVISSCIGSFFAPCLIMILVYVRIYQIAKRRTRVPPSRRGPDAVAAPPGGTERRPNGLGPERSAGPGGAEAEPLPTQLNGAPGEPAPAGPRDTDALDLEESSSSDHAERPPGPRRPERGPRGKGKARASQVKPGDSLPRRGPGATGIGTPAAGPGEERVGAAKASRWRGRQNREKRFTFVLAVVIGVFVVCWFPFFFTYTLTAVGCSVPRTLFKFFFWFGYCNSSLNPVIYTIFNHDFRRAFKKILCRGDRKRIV

[3] = target: Beta-2 adrenergic receptor (Homo sapiens, UniProt P07550); experiment: Binding affinity to human beta-2 adrenergic receptor by radioligand binding assay
[4] = Binding affinity to sigma 2 receptor (unknown origin) by radioligand binding assay; parameters: species or system Homo sapiens
[5] = target: T2, Alpha-2C adrenergic receptor (Homo sapiens, UniProt P18825); experiment: Binding affinity to human alpha-2C adrenergic receptor by radioligand binding assay
T2 sequence (P18825 whole entry): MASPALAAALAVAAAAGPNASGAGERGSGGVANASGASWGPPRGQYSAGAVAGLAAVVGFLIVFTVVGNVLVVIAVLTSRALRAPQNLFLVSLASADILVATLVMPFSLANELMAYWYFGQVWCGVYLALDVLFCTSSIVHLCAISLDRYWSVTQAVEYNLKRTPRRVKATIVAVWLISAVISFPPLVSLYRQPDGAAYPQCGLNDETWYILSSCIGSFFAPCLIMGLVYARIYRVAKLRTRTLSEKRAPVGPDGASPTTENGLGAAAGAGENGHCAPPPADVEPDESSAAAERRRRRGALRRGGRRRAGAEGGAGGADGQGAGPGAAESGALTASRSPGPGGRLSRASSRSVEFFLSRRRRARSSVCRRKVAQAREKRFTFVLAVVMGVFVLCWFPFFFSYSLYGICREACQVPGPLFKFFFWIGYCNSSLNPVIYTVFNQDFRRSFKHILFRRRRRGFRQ

[6] = target: Histamine H2 receptor (Homo sapiens, UniProt P25021); experiment: Binding affinity to histamine H2 receptor (unknown origin) by radioligand binding assay
[7] = target: 5-hydroxytryptamine receptor 6 (Homo sapiens, UniProt P50406); experiment: Binding affinity to human 5HT6 receptor by radioligand binding assay
[8] = target: T3, Muscarinic acetylcholine receptor M5 (Homo sapiens, UniProt P08912); experiment: Binding affinity to human muscarinic acetylcholine M5 receptor by radioligand binding assay
T3 sequence (P08912 whole entry): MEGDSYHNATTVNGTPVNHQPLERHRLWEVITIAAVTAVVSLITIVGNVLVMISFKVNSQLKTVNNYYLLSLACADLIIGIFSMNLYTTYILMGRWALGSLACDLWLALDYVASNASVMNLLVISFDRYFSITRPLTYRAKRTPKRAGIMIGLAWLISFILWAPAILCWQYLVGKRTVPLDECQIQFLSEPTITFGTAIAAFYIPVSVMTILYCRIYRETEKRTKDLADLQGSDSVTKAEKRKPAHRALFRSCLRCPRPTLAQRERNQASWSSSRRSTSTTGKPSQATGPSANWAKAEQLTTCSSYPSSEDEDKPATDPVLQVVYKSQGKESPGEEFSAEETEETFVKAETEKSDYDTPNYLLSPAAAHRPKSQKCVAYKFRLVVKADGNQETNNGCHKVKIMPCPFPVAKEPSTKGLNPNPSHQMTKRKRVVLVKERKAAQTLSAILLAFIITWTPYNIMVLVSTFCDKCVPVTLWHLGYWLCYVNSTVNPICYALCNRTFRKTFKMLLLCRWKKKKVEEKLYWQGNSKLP

[9] = target: T4, D(4) dopamine receptor (Homo sapiens, UniProt P21917); experiment: Binding affinity to human dopamine D4 receptor by radioligand binding assay
T4 sequence (P21917 whole entry): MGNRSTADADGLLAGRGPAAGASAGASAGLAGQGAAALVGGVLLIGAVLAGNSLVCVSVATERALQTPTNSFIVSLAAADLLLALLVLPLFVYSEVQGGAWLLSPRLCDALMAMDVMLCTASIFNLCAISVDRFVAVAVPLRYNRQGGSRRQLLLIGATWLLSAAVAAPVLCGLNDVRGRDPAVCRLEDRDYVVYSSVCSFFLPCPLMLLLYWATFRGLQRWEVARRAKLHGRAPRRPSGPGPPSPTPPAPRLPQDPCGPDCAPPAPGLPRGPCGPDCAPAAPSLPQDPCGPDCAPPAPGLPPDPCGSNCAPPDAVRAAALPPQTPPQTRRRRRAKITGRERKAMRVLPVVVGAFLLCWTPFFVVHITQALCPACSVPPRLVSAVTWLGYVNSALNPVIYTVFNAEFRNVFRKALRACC

[10] = target: 5-hydroxytryptamine receptor 7 (Homo sapiens, UniProt P34969); experiment: Binding affinity to human 5HT7 receptor by radioligand binding assay
[11] = target: D(2) dopamine receptor (Homo sapiens, UniProt P14416); experiment: Binding affinity to human dopamine D2 receptor by radioligand binding assay
[12] = target: D(3) dopamine receptor (Homo sapiens, UniProt P35462); experiment: Binding affinity to dopamine D3 receptor (unknown origin) by radioligand binding assay
[13] = target: Sodium-dependent serotonin transporter (Homo sapiens, UniProt P31645); experiment: Binding affinity to human SERT by radioligand binding assay
[14] = target: T5, 5-hydroxytryptamine receptor 1A (Homo sapiens, UniProt P08908); experiment: Binding affinity to human 5HT1A receptor by radioligand binding assay
T5 sequence (P08908 whole entry): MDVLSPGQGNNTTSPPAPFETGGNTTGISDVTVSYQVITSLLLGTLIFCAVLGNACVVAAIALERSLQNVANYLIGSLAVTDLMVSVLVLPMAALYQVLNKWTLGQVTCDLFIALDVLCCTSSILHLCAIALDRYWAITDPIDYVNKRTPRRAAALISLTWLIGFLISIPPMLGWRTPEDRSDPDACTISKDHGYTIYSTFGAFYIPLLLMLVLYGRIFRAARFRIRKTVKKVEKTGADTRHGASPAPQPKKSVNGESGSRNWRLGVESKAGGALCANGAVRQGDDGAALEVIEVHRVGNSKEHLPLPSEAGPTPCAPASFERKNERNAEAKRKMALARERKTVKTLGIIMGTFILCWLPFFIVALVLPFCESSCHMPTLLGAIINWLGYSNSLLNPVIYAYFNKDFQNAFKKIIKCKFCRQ

[15] = test system: Mus musculus; experiment: Cognitive enhancing effect in NR1-KD mouse hypoglutamatergic model of schizophrenia assessed as reduction in duration of object exploration during testing at 0.5 to 1 mg/kg, ip administered for 30 mins measured for 3 days relative to wild type mouse; assay type: functional, organism-based
Summary of the method: (§1)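 Three daily 5-min trials: empty-chamber acclimation, two identical objects, then 24 h later one familiar plus one novel object (long-term memory). Sessions video-recorded; time spent investigating objects scored at training and testing.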

[16] = test system: Mus musculus; experiment: Cognitive enhancing effect in NR1-KD mouse hypoglutamatergic model of schizophrenia assessed as reduction in duration of object exploration during training at 0.5 to 1 mg/kg, ip administered for 30 mins measured for 3 days relative to wild type mouse; assay type: functional, organism-based; summary of the method: as §1
[17] = test system: Mus musculus; experiment: Suppression of AMPH-stimulated hyperlocomotion in C57BL/6J mouse assessed as reduction in distance travelled in open field at 5 to 30 mg/kg, ip administered for 15 mins followed by AMPH challenge measured after 105 mins; assay type: functional, organism-based
Summary of the method: (§2)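 Mice, n = 7–10/treatment, injected with vehicle or 2–30 mg/kg and placed in an open field monitored by infrared beams. After 15 min baseline, they were given vehicle or 3 mg/kg d-amphetamine and recorded for a further 105 min. Distance travelled was taken in 5-min bins or as a cumulative value over 15 min baseline plus 75 min post-amphetamine.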

[18] = test system: Mus musculus; experiment: Increase in AMPH-disrupted 4 to 12 dB prepulse inhibition in C57BL/6J mouse at 2 mg/kg administered for 10 mins followed by AMPH challenge; assay type: functional, organism-based
Summary of the method: (§3)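 Adult male C57BL/6 mice, n = 8–11/group, given vehicle or 0.5–4 mg/kg, then vehicle or 3 mg/kg amphetamine 10 min later. After 10 min acclimation in a startle chamber, 42 trials were run: 18 pulse-only (120 dB), 18 prepulse-pulse (4, 8, 12 dB prepulses) and 6 null. Peak startle (arbitrary units) was taken within 65 ms of pulse onset.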

[19] = test system: Mus musculus; experiment: Cognitive enhancing effect in NR1-KD mouse hypoglutamatergic model of schizophrenia at 0.5 to 1 mg/kg, ip administered for 30 mins measured for 3 days by novel object recognition memory test; assay type: functional, organism-based; summary of the method: as §1
[20] = test system: Mus musculus; experiment: Effect on 120 dB acoustic stimulus-induced pulse-only response in C57BL/6J mouse at 4 mg/kg, ip administered for 10 mins; assay type: functional, organism-based; summary of the method: as §3
[21] = test system: Mus musculus; experiment: Restoration of AMPH-disrupted 4 to 12 dB prepulse inhibition in C57BL/6J mouse at 0.5 to 1 mg/kg, ip administered for 10 mins followed by AMPH challenge; assay type: functional, organism-based; summary of the method: as §3
[22] = test system: Mus musculus; experiment: Increase in AMPH-disrupted 4 to 12 dB prepulse inhibition in C57BL/6J mouse at 4 mg/kg, ip administered for 10 mins followed by AMPH challenge; assay type: functional, organism-based; summary of the method: as §3
[23] = test system: Mus musculus; experiment: Attenuation of novel object recognition memory in wild type mouse assessed as decrease in preference for novel object at 1 mg/kg, ip administered for 30 mins measured for 3 days; assay type: functional, organism-based; summary of the method: as §1
[24] = test system: Mus musculus; experiment: Suppression of AMPH-stimulated hyperlocomotion in C57BL/6J mouse assessed as reduction in distance travelled in open field at 2 mg/kg, ip administered for 15 mins followed by AMPH challenge measured after 105 mins; assay type: functional, organism-based; summary of the method: as §2
[25] = test system: Mus musculus; experiment: Effect on 120 dB acoustic stimulus-induced pulse-only response in C57BL/6J mouse at 4 mg/kg, ip administered for 10 mins followed by AMPH challenge; assay type: functional, organism-based; summary of the method: as §3
[26] = test system: Mus musculus; experiment: Reduction in 120 dB acoustic stimulus-induced pulse-only response in C57BL/6J mouse at 0.5 to 2 mg/kg dose followed by AMPH challenge; assay type: functional, organism-based; summary of the method: as §3
[27] = target: 5-hydroxytryptamine receptor 2B (Homo sapiens, UniProt P41595); experiment: Agonist activity at recombinant human 5HT2B receptor expressed in Flp-In-293 cells assessed as calcium flux at 10 uM by FLIPR assay relative to 5-HT; assay type: functional, cell-based
[28] = test system: Mus musculus; experiment: Cataleptic activity in ip dosed C57BL/6J mouse measured after 60 mins; assay type: organism-based; conditions: in vivo, 1 h
Summary of the method: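 Male C57BL/6J mice, n = 8–10/treatment/time-point, front paws placed on a 2.5 mm horizontal bar with rear paws on the bench, tested at baseline and then injected with vehicle, haloperidol (0.01–10 mg/kg) or test agent (0.01–30 mg/kg). Separate groups were scored at 60 min as time until paw removal, with a 60 s cut-off.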

Sequence of 5-hydroxytryptamine receptor 7 (P34969 whole entry): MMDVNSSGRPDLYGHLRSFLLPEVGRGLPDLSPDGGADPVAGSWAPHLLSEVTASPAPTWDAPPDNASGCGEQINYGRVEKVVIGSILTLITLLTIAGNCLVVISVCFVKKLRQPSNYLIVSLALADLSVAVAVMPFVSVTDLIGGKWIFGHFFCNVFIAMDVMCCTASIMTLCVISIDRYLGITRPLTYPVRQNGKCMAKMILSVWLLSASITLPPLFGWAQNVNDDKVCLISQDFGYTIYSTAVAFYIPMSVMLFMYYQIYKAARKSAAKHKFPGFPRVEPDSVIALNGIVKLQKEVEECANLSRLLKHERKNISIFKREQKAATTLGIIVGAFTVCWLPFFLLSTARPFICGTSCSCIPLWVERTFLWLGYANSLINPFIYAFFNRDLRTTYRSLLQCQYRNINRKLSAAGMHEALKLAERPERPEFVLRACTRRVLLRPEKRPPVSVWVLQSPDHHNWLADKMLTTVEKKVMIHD
Sequence of D(3) dopamine receptor (P35462 whole entry): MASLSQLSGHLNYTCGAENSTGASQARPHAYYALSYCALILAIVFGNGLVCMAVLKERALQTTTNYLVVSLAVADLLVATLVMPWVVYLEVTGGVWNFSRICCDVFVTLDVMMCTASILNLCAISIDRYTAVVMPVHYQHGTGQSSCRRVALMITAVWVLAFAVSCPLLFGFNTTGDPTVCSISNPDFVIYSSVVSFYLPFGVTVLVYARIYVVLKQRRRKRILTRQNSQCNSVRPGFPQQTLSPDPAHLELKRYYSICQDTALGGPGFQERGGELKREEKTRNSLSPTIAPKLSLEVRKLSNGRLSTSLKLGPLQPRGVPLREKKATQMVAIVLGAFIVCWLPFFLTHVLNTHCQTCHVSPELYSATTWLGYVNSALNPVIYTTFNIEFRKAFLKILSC
Sequence of 5-hydroxytryptamine receptor 6 (P50406 whole entry): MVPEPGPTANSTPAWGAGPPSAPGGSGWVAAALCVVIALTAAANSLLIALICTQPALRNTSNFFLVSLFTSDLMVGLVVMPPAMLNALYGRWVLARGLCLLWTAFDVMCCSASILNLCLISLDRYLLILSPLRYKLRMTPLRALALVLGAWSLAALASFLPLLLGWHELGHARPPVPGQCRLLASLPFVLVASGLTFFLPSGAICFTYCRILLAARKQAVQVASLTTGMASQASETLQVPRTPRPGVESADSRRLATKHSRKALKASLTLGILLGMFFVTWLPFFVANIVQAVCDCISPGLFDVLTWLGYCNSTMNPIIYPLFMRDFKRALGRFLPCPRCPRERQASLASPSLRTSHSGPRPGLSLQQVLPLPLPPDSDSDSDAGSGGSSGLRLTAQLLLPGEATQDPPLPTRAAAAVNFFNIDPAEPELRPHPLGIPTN
Sequence of Histamine H2 receptor (P25021 whole entry): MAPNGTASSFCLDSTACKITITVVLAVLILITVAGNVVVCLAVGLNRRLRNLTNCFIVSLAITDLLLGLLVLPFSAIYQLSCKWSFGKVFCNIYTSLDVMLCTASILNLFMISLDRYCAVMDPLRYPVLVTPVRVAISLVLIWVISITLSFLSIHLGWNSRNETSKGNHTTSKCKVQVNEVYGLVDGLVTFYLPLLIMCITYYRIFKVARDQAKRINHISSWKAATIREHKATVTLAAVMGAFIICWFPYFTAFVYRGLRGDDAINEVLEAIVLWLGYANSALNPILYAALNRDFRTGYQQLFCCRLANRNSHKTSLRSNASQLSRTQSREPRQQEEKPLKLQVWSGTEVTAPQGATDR
Sequence of Sodium-dependent serotonin transporter (P31645 whole entry): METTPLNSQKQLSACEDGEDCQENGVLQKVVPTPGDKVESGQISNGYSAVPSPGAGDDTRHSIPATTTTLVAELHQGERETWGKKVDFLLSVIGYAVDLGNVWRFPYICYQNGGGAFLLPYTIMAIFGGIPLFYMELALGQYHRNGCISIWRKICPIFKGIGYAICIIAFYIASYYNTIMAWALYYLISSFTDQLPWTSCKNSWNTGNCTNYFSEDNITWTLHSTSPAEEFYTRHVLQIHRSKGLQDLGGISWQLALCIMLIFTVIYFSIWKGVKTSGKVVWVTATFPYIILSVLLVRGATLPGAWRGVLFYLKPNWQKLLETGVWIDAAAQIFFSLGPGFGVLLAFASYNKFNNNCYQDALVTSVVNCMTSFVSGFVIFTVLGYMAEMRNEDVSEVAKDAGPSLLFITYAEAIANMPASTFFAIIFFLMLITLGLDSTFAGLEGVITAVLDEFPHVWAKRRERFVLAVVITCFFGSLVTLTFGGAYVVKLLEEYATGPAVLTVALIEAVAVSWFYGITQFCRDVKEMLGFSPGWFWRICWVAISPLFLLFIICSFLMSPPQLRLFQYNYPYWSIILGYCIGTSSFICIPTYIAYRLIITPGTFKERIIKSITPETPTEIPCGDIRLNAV
Sequence of D(2) dopamine receptor (P14416 whole entry): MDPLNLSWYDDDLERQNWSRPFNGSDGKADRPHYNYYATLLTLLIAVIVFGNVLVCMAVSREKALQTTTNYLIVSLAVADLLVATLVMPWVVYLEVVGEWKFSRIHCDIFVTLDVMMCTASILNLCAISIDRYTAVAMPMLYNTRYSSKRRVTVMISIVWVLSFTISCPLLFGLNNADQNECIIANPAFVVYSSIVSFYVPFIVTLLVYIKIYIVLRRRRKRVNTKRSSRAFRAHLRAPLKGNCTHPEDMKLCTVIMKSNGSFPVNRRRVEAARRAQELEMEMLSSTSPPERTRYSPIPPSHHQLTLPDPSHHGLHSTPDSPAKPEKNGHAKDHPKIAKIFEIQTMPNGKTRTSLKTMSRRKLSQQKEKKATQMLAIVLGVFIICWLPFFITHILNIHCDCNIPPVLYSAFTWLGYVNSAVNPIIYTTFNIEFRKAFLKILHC
Sequence of 5-hydroxytryptamine receptor 2B (P41595 whole entry): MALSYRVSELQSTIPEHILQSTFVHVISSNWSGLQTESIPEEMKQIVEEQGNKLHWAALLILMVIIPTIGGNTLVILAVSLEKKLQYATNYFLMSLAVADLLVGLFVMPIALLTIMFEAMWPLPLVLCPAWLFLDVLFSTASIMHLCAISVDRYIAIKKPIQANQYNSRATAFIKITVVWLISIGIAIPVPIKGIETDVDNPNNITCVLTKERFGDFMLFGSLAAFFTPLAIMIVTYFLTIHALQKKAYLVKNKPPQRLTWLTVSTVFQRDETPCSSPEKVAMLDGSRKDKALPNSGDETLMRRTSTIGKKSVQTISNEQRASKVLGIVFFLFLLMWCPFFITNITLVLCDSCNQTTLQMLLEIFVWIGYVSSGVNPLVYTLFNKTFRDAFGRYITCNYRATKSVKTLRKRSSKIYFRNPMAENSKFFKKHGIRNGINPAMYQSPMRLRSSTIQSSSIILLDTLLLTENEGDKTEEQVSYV
Sequence of Beta-2 adrenergic receptor (P07550 whole entry): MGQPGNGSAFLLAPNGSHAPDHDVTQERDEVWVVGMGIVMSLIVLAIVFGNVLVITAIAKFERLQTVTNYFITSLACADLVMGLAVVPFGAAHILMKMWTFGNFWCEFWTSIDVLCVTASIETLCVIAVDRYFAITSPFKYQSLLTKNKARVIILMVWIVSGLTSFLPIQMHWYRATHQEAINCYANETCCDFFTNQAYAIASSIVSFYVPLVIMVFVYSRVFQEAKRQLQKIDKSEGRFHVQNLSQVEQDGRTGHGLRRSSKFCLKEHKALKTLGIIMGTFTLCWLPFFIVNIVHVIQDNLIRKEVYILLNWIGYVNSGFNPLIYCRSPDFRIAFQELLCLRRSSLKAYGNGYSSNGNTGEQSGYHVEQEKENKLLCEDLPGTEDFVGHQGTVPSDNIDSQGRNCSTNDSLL

Q: What does the source list for C=CCOc1cc(F)c(F)cc1C1CC1CN.Cl (single isomer, unassigned; (+))?
A: Activity [1]: Non-toxic; Ki ([2]; read-out: Ki): 661 nM; Ki ([2]; read-out: pKi (converted)): 166 nM; Ki [3]: 807 nM; Ki [4]: 2110 nM; pKi [4]: 5.68; Ki [5]: 278 nM; Ki [6]: 3390 nM; Ki ([7]; read-out: Ki): 111 nM; Ki ([7]; read-out: pKi (converted)): 115 nM; Ki [8]: 2840 nM; Ki [9]: 1680 nM; Ki ([10]; read-out: Ki): 1270 nM; Ki ([10]; read-out: pKi (converted)): 1020 nM; Ki [11]: 4900 nM; Ki ([12]; read-out: Ki): 201 nM; Ki ([12]; read-out: pKi (converted)): 195 nM; Ki [13]: 1260 nM; Ki ([14]; read-out: Ki): 750 nM; Ki ([14]; read-out: pKi (converted)): 933 nM

Q: With C=CCOc1cc(F)c(F)cc1C1CC1CN (single isomer, unassigned; (+)) as the molecule, how does the Activity [15] read?
A: Active

Q: And the Activity [16]?
A: Active

Q: And the Activity [17]?
A: Dose-dependent effect

Q: What about the Activity [18] of the same molecule?
A: Active

Q: And the Activity [19]?
A: Active

Q: What about the Activity [20] of the same molecule?
A: inactive

Q: What about the Activity [21] of the same molecule?
A: Active

Q: What about the Activity [22] of the same molecule?
A: inactive

Q: And the Activity [23]?
A: Active

Q: And the Activity [24]?
A: inactive

Q: What about the Activity [25] of the same molecule?
A: inactive

Q: And the Activity [26]?
A: Active

Q: Which Emax [27] does the source give for C=CCOc1cc(F)c(F)cc1C1CC1CN (single isomer, unassigned; (-)) here?
A: < 15%

Q: With O=C(CCCN1CCC(O)(c2ccc(Cl)cc2)CC1)c1ccc(F)cc1 [HALOPERIDOL] as the molecule, how does the Activity [28] read?
A: Dose-dependent effect
